Data taken from ChEMBL document CHEMBL1124266, “Stereoelectronic factors influencing the biological activity and DNA interaction of synthetic antitumor agents modeled on CC-1065” (J Med Chem, 1988).
Active and inactive are the calls of the source. The calls are words filed in the database; no cut-off is given here.

System: L1210
Assay: In vitro concentration required to inhibit 50% growth of murine L1210 leukemia cells
Format: functional
Settings: Mus musculus, read-out: ID50 (the source's name)
Summary of the method: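 Mouse L1210 leukemia cells in RPMI 1634 with 5% fetal calf serum, 0.075% sodium bicarbonate, penicillin 0.1 mg/mL and streptomycin 50 μg/mL. Drug aliquots added to tubes, then cells at approximately 5 × 10³ cells/mL. Incubation 37 °C for 3 days; cell number by Coulter counter. ID₅₀ = nM concentration giving 50% growth inhibition.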

| Structure (SMILES) | IC50 [nM] |
| --- | --- |
| CC1=C(C(=O)N2CC3CC34C2=CC(=O)c2[nH]cc(C)c24)Cc2ccccc21 (stereo unspecified) | 30 |
| Cc1c[nH]c2c1C13CC1CN(C(=O)c1ccc(NC(=O)c4ccccc4)cc1)C3=CC2=O (stereo unspecified) | 0.5 |
| Cc1c[nH]c2c1C13CC1CN=C3C=C2O (stereo unspecified) | 900 |
| Cc1c[nH]c2c1C13CC1CN(C(=O)c1ccc[nH]1)C3=CC2=O (stereo unspecified) | 2 |
| Cc1c[nH]c2c1C13CC1CN(S(=O)(=O)c1ccccc1)C3=CC2=O (stereo unspecified) | 900 |
| Cc1c[nH]c2c1C13CC1CN(C(=O)c1cc4cc(NC(=O)c5cc6cc(NC(=O)c7ccccc7)ccc6[nH]5)ccc4[nH]1)C3=CC2=O (stereo unspecified) | 0.01 |
| Cc1c[nH]c2c1C13CC1CN(C(=O)c1cc4cc(NC(=O)c5ccccc5)ccc4[nH]1)C3=CC2=O (stereo unspecified) | 0.07 |
| CCCCCC(=O)Nc1ccc2nc(C(=O)N3CC4CC45C3=CC(=O)c3[nH]cc(C)c35)ccc2c1 (stereo unspecified) | 100 |
| CCCCCCCCCC(=O)N1CC2CC23C1=CC(=O)c1[nH]cc(C)c13 (stereo unspecified) | 100 |
| Cc1c[nH]c2c1C13CC1CN(C(=O)c1cc4cc(NC(=O)c5cc6ccccc6[nH]5)ccc4[nH]1)C3=CC2=O (stereo unspecified) | 0.01 |
| CC(=O)N1CC2CC23C1=CC(=O)c1[nH]cc(C)c13 (stereo unspecified) | 20 |
| Cc1c[nH]c2c1C13CC1CN(C(=O)c1ccc4ccccc4c1)C3=CC2=O (stereo unspecified) | 7 |
| COc1c(O)c2c(c3cc(C(=O)N4CCc5c4c(O)c(OC)c4[nH]c(C(=O)N6C[C@H]7C[C@@]78C6=CC(=O)c6[nH]cc(C)c68)cc54)[nH]c13)CCN2C(N)=O [(+)-CC-1065] | 0.07 |
| Cc1c[nH]c2c1C13CC1CN(C(=O)c1cc4cc(NC(=O)c5cc6cc(NC(N)=O)ccc6[nH]5)ccc4[nH]1)C3=CC2=O (stereo unspecified) | 0.3 |

System: P388
Assay: In vivo % increase in life span of treated animals (OD) over that of control mice bearing tumor, determined against P388 leukemia cells; NA=no activity(<20% ILS)
Format: functional, organism-based
Settings: Mus musculus
Summary of the method: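 P388 leukemia kept by serial passage in female DBA/2 mice. Male BDF1 mice were given 10^6 cells ip on day 0. Drug was given ip on days 1, 5 and 9 in 2% DMA/10% Emulphor 620-P/water, with six mice per group. Optimum dose was in mg/kg per day. %ILS came from the median day of death versus untreated tumor-bearing controls. Mice alive at 30 days were counted as cured.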

| Structure (SMILES) | ILS |
| --- | --- |
| CC1=C(C(=O)N2CC3CC34C2=CC(=O)c2[nH]cc(C)c24)Cc2ccccc21 (stereo unspecified) | inactive |
| Cc1c[nH]c2c1C13CC1CN=C3C=C2O (stereo unspecified) | inactive |
| CCCCCCCCCC(=O)N1CC2CC23C1=CC(=O)c1[nH]cc(C)c13 (stereo unspecified) | inactive |

System: not listed separately
Assay: Lipophilic/hydrophilic partitioning (RP-TLC)
Format: ADME
Settings: 2:1 DMF-saline
Summary of the method: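 Reverse-phase TLC developed in 2:1 DMF–saline (0.9% NaCl). Plates scanned at 350 nm. R_f values averaged from two to four determinations.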

| Structure (SMILES) | Rf |
| --- | --- |
| CC1=C(C(=O)N2CC3CC34C2=CC(=O)c2[nH]cc(C)c24)Cc2ccccc21 (stereo unspecified) | 0.39 |
| Cc1c[nH]c2c1C13CC1CN(C(=O)c1ccc(NC(=O)c4ccccc4)cc1)C3=CC2=O (stereo unspecified) | 0.42 |
| Cc1c[nH]c2c1C13CC1CN=C3C=C2O (stereo unspecified) | 0.87 |
| Cc1c[nH]c2c1C13CC1CN(C(=O)c1ccc[nH]1)C3=CC2=O (stereo unspecified) | 0.7 |
| Cc1c[nH]c2c1C13CC1CN(S(=O)(=O)c1ccccc1)C3=CC2=O (stereo unspecified) | 0.58 |
| Cc1c[nH]c2c1C13CC1CN(C(=O)c1cc4cc(NC(=O)c5cc6cc(NC(=O)c7ccccc7)ccc6[nH]5)ccc4[nH]1)C3=CC2=O (stereo unspecified) | 0.3 |
| Cc1c[nH]c2c1C13CC1CN(C(=O)c1cc4cc(NC(=O)c5ccccc5)ccc4[nH]1)C3=CC2=O (stereo unspecified) | 0.43 |
| CCCCCC(=O)Nc1ccc2nc(C(=O)N3CC4CC45C3=CC(=O)c3[nH]cc(C)c35)ccc2c1 (stereo unspecified) | 0.15 |
| CCCCCCCCCC(=O)N1CC2CC23C1=CC(=O)c1[nH]cc(C)c13 (stereo unspecified) | 0.07 |
| Cc1c[nH]c2c1C13CC1CN(C(=O)c1cc4cc(NC(=O)c5cc6ccccc6[nH]5)ccc4[nH]1)C3=CC2=O (stereo unspecified) | 0.3 |
| CC(=O)N1CC2CC23C1=CC(=O)c1[nH]cc(C)c13 (stereo unspecified) | 0.9 |
| Cc1c[nH]c2c1C13CC1CN(C(=O)c1ccc4ccccc4c1)C3=CC2=O (stereo unspecified) | 0.46 |
| COc1c(O)c2c(c3cc(C(=O)N4CCc5c4c(O)c(OC)c4[nH]c(C(=O)N6C[C@H]7C[C@@]78C6=CC(=O)c6[nH]cc(C)c68)cc54)[nH]c13)CCN2C(N)=O [(+)-CC-1065] | 0.39 |

System: Nucleic Acid
Assay: Induced circular dichroism (ICD), expressed as molar ellipticity, in the presence of calf-thymus DNA
Format: functional
Settings: Bos taurus
Summary of the method: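 Drug stock (1–4 mg/mL in DMA, DMF or DMSO) injected into calf-thymus DNA (11 × 10⁻⁵ M) in 0.01 M phosphate buffer pH 7.2. Final drug 0.85 × 10⁻⁵ M, base-to-drug ratio 13. Stood 24 h at room temperature before CD spectrum. Value is molar ellipticity at long-wavelength maximum, ca. 350 nm.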

| Structure (SMILES) | ICD |
| --- | --- |
| CC1=C(C(=O)N2CC3CC34C2=CC(=O)c2[nH]cc(C)c24)Cc2ccccc21 (stereo unspecified) | 0.004 |
| Cc1c[nH]c2c1C13CC1CN(C(=O)c1ccc(NC(=O)c4ccccc4)cc1)C3=CC2=O (stereo unspecified) | 0.011 |
| Cc1c[nH]c2c1C13CC1CN=C3C=C2O (stereo unspecified) | 0 |
| Cc1c[nH]c2c1C13CC1CN(C(=O)c1ccc[nH]1)C3=CC2=O (stereo unspecified) | 0.01 |
| Cc1c[nH]c2c1C13CC1CN(C(=O)c1cc4cc(NC(=O)c5cc6cc(NC(=O)c7ccccc7)ccc6[nH]5)ccc4[nH]1)C3=CC2=O (stereo unspecified) | 0.033 |
| Cc1c[nH]c2c1C13CC1CN(C(=O)c1cc4cc(NC(=O)c5ccccc5)ccc4[nH]1)C3=CC2=O (stereo unspecified) | 0.036 |
| CCCCCCCCCC(=O)N1CC2CC23C1=CC(=O)c1[nH]cc(C)c13 (stereo unspecified) | 0 |
| Cc1c[nH]c2c1C13CC1CN(C(=O)c1cc4cc(NC(=O)c5cc6ccccc6[nH]5)ccc4[nH]1)C3=CC2=O (stereo unspecified) | 0.07 |
| CC(=O)N1CC2CC23C1=CC(=O)c1[nH]cc(C)c13 (stereo unspecified) | 0 |
| Cc1c[nH]c2c1C13CC1CN(C(=O)c1ccc4ccccc4c1)C3=CC2=O (stereo unspecified) | 0 |
| COc1c(O)c2c(c3cc(C(=O)N4CCc5c4c(O)c(OC)c4[nH]c(C(=O)N6C[C@H]7C[C@@]78C6=CC(=O)c6[nH]cc(C)c68)cc54)[nH]c13)CCN2C(N)=O [(+)-CC-1065] | 0.28 |
| Cc1c[nH]c2c1C13CC1CN(C(=O)c1cc4cc(NC(=O)c5cc6cc(NC(N)=O)ccc6[nH]5)ccc4[nH]1)C3=CC2=O (stereo unspecified) | 0.075 |

System: not listed separately
Assay: Pseudo-first order rate constant at pH 3 followed spectrophotometrically; Stable
Format: ADME
Settings: not given

| Structure (SMILES) | k |
| --- | --- |
| Cc1c[nH]c2c1C13CC1CN=C3C=C2O (stereo unspecified) | Stable |

System: P388
Assay: In vivo optimum dose given on days 1, 5, and 9 to mice implanted intraperitoneally with P388 leukemia cells
Format: functional, Mus musculus
Settings: not given
Summary of the method: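 P388 cells (10⁶/mouse) implanted ip into male BDF1 mice on day 0. Dosing ip on days 1, 5 and 9 in 2% DMA/10% Emulphor 620-P/water vehicle. Six mice per group. Optimum dose given in mg/kg per day, judged by increase in median life span.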

| Structure (SMILES) | OD [mg/kg/day] |
| --- | --- |
| CC1=C(C(=O)N2CC3CC34C2=CC(=O)c2[nH]cc(C)c24)Cc2ccccc21 (stereo unspecified) | 17 |
| Cc1c[nH]c2c1C13CC1CN(C(=O)c1ccc(NC(=O)c4ccccc4)cc1)C3=CC2=O (stereo unspecified) | 0.5 |
| Cc1c[nH]c2c1C13CC1CN=C3C=C2O (stereo unspecified) | 10 |
| Cc1c[nH]c2c1C13CC1CN(C(=O)c1ccc[nH]1)C3=CC2=O (stereo unspecified) | 1 |
| Cc1c[nH]c2c1C13CC1CN(C(=O)c1cc4cc(NC(=O)c5cc6cc(NC(=O)c7ccccc7)ccc6[nH]5)ccc4[nH]1)C3=CC2=O (stereo unspecified) | 0.1 |
| Cc1c[nH]c2c1C13CC1CN(C(=O)c1cc4cc(NC(=O)c5ccccc5)ccc4[nH]1)C3=CC2=O (stereo unspecified) | 0.05 |
| CCCCCC(=O)Nc1ccc2nc(C(=O)N3CC4CC45C3=CC(=O)c3[nH]cc(C)c35)ccc2c1 (stereo unspecified) | 21 |
| CCCCCCCCCC(=O)N1CC2CC23C1=CC(=O)c1[nH]cc(C)c13 (stereo unspecified) | 40 |
| Cc1c[nH]c2c1C13CC1CN(C(=O)c1cc4cc(NC(=O)c5cc6ccccc6[nH]5)ccc4[nH]1)C3=CC2=O (stereo unspecified) | 0.05 |
| CC(=O)N1CC2CC23C1=CC(=O)c1[nH]cc(C)c13 (stereo unspecified) | 3 |
| Cc1c[nH]c2c1C13CC1CN(C(=O)c1ccc4ccccc4c1)C3=CC2=O (stereo unspecified) | 6 |
| COc1c(O)c2c(c3cc(C(=O)N4CCc5c4c(O)c(OC)c4[nH]c(C(=O)N6C[C@H]7C[C@@]78C6=CC(=O)c6[nH]cc(C)c68)cc54)[nH]c13)CCN2C(N)=O [(+)-CC-1065] | 0.1 |
| Cc1c[nH]c2c1C13CC1CN(C(=O)c1cc4cc(NC(=O)c5cc6cc(NC(N)=O)ccc6[nH]5)ccc4[nH]1)C3=CC2=O (stereo unspecified) | 0.1 |

System: P388
Assay: In vivo % increase in life span of treated animals (OD) over that of control mice bearing tumor, determined against P388 leukemia cells
Format: functional, Mus musculus
Settings: not given
Summary of the method: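 Male BDF1 mice inoculated ip with 10⁶ P388 cells (tumor passaged in DBA/2 females) on day 0. Drug ip on days 1, 5, 9 in 2% DMA, 10% Emulphor 620-P, water. Six mice per group. %ILS = (median death day treated / median death day untreated control − 1) × 100, at optimum dose. 30-day survivors counted as cured.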

| Structure (SMILES) | ILS [%] |
| --- | --- |
| Cc1c[nH]c2c1C13CC1CN(C(=O)c1ccc(NC(=O)c4ccccc4)cc1)C3=CC2=O (stereo unspecified) | 83 |
| Cc1c[nH]c2c1C13CC1CN(C(=O)c1ccc[nH]1)C3=CC2=O (stereo unspecified) | 71 |
| Cc1c[nH]c2c1C13CC1CN(C(=O)c1cc4cc(NC(=O)c5cc6cc(NC(=O)c7ccccc7)ccc6[nH]5)ccc4[nH]1)C3=CC2=O (stereo unspecified) | 77 |
| Cc1c[nH]c2c1C13CC1CN(C(=O)c1cc4cc(NC(=O)c5ccccc5)ccc4[nH]1)C3=CC2=O (stereo unspecified) | 82 |
| CCCCCC(=O)Nc1ccc2nc(C(=O)N3CC4CC45C3=CC(=O)c3[nH]cc(C)c35)ccc2c1 (stereo unspecified) | 127 |
| Cc1c[nH]c2c1C13CC1CN(C(=O)c1cc4cc(NC(=O)c5cc6ccccc6[nH]5)ccc4[nH]1)C3=CC2=O (stereo unspecified) | 159 |
| CC(=O)N1CC2CC23C1=CC(=O)c1[nH]cc(C)c13 (stereo unspecified) | 45 |
| Cc1c[nH]c2c1C13CC1CN(C(=O)c1ccc4ccccc4c1)C3=CC2=O (stereo unspecified) | 73 |
| COc1c(O)c2c(c3cc(C(=O)N4CCc5c4c(O)c(OC)c4[nH]c(C(=O)N6C[C@H]7C[C@@]78C6=CC(=O)c6[nH]cc(C)c68)cc54)[nH]c13)CCN2C(N)=O [(+)-CC-1065] | 62 |
| Cc1c[nH]c2c1C13CC1CN(C(=O)c1cc4cc(NC(=O)c5cc6cc(NC(N)=O)ccc6[nH]5)ccc4[nH]1)C3=CC2=O (stereo unspecified) | 121 |
